In ChEMBL document CHEMBL4257459, “Synergistic antifungal effect of cyclized chalcone derivatives and fluconazole against Candida albicans” (2017) one finds MIC, Activity and inhibition data, which are given here for 1 molecule.

SMILES strings stand for the structures. ≈ marks a conversion by molar mass, not a printed value. Calls of active or inactive are those of the source. The calls are words filed in the database; no cut-off is given here.

The subject of assay [1] is Candida albicans. Briefly: Antifungal activity against fluconazole resistant Candida albicans 167-1 by CLSI protocol based broth microdilution method. Format: functional. In a few lines:
(§1)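 Broth microdilution per CLSI M27-A3 against clinical C. albicans isolates. Strains sub-cultured at least twice on Tryptone Soya Agar, 37 °C, 48 h. Compounds dissolved in DMSO at 2000 μg mL–1 stock. Fluconazole positive control, plus culture, media and vehicle controls. Run in duplicate; MIC in μg mL–1.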
(Dilution methods test growth across graded concentrations, often in twofold steps.)

For assay [2], the system named is Candida albicans. The assay is described as follows: Up regulation of ERG11 gene expression in fluconazole resistant Candida albicans A171 at 8 ug/ml after 2 hrs by qRT PCR analysis. Format: functional, organism-based. In a few lines: (§2)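 Cells exposed 2 h to test agents at MIC. Total RNA isolated, cDNA synthesized, qPCR for ERG11 with ACT1 as endogenous control. Triplicate independent experiments, reported as mean ± standard deviation.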

Assay [3] relates to Candida albicans. Briefly: Inhibition of ergosterol biosynthesis in fluconazole susceptible Candida albicans ATCC 90028 at 8 ug/ml relative to control. Format: functional. In short, it runs like this: (§3)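 Total sterols quantified by alcoholic KOH extraction in cells grown in 50 ml TSB with compounds at MIC and ½ MIC; untreated and 8 μg mL–1 fluconazole controls. Spectral scan; ergosterol content from A281.5 and A230 absorbances, dilution factor and pellet weight, correcting for 24(28) DHE.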

Assay [4] deals with Candida albicans. Briefly: Antifungal activity against fluconazole susceptible Candida albicans 002B1 by CLSI protocol based broth microdilution method. Format: functional. In a few lines: (§4)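 Clinical isolates and control strain subcultured at least twice on TSA, 37 °C, 48 h. MICs by CLSI M27-A3 broth microdilution; compounds dissolved in DMSO to 2000 μg mL–1 stock. Fluconazole positive control, culture, media and DMSO vehicle controls in each run. Duplicate experiments; MIC in μg mL–1.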

Assay [5] concerns Candida albicans. The assay is described as follows: Antifungal activity against fluconazole susceptible Candida albicans 0072gr by CLSI protocol based broth microdilution method. Format: functional. In a few lines: as §4
Assay [6] deals with Candida albicans. The assay is described as follows: Antifungal activity against fluconazole resistant Candida albicans 167-2 by CLSI protocol based broth microdilution method. It counts as functional. In a few lines:
as §1

The test system of assay [7] is Candida albicans. Briefly: Inhibition of ergosterol biosynthesis in fluconazole resistant Candida albicans A171 at 8 ug/ml relative to control. It counts as functional. In short, it runs like this:
as §3

In assay [8] the test system is Candida albicans. The assay is described as follows: Antifungal activity against fluconazole susceptible Candida albicans 004B1 by CLSI protocol based broth microdilution method. Format: functional. In short, it runs like this:
as §4

The subject of assay [9] is Candida albicans. The assay is described as follows: Antifungal activity against fluconazole resistant Candida albicans A171 by CLSI protocol based broth microdilution method. Format: functional. In a few lines:
as §1

For assay [10], the system named is Candida albicans. The assay is described as follows: Down regulation of ERG11 gene expression in fluconazole susceptible Candida albicans ATCC 90028 at 8 ug/ml after 2 hrs by qRT PCR analysis. Format: functional, organism-based. In short, it runs like this: as §2
Assay [11] deals with Candida albicans. Briefly: Antifungal activity against fluconazole susceptible Candida albicans 0079gr by CLSI protocol based broth microdilution method. It counts as functional. In a few lines: as §4
In assay [12] the test system is Candida albicans. The assay is described as follows: Antifungal activity against fluconazole susceptible Candida albicans 003gr by CLSI protocol based broth microdilution method. It counts as functional. In short, it runs like this:
as §4

The test system of assay [13] is Candida albicans. Briefly: Antifungal activity against fluconazole susceptible Candida albicans 004gr by CLSI protocol based broth microdilution method. It counts as functional. In short, it runs like this: as §4
For assay [14], the system named is Candida albicans. Briefly: Antifungal activity against Candida albicans ATCC 90028 by CLSI protocol based broth microdilution method. Format: functional. In a few lines:
as §4

In the case of `OC(Cn1cncn1)(Cn1cncn1)c1ccc(F)cc1F` [FLUCONAZOLE], the MIC (usually the lowest concentration that inhibits growth of the organism) in the assay on Candida albicans [1] lay within 125 to 500 µg/mL (≈ 408 to 1630 µM); against Candida albicans [4] it was 2 to 8 µg/mL (≈ 6.53 to 26.1 µM); against Candida albicans [5], 2 to 8 µg/mL (≈ 6.53 to 26.1 µM); in the assay on Candida albicans [6], 125 to 500 µg/mL (≈ 408 to 1630 µM); with Candida albicans [8] it was 2 to 8 µg/mL (≈ 6.53 to 26.1 µM); in the assay on Candida albicans [9], 125 to 500 µg/mL (≈ 408 to 1630 µM). The MIC in the assay with Candida albicans [11], with Candida albicans [12], against Candida albicans [13] and against Candida albicans [14] was 2 to 8 µg/mL (≈ 6.53 to 26.1 µM) each time. In addition, the result with Candida albicans [2] was inactive. In addition, the inhibition (in general, the relative decrease from the control value, in per cent) at 8 µg/mL with Candida albicans [3] is 100%; with Candida albicans [7] it was 11%. Further, the inhibition result in the assay with Candida albicans [10] is “Active”.
